Source: ChEMBL document CHEMBL4823301, “Synthesis of acyclic nucleoside phosphonates targeting flavin-dependent thymidylate synthase in Mycobacterium tuberculosis” (Bioorg Med Chem, 2021)
The source made the active and inactive calls. The rule behind the calls is not given here.

Columns and labels:
[1] = target: T1, Flavin-dependent thymidylate synthase (Mycobacterium tuberculosis) (UniProt P9WG57); test: Inhibition of Mycobacterium tuberculosis H37Rv ThyX expressed in Escherichia coli BL21(DE3) using 100 uM dUMP as substrate in presence of FAD cofactor at 200 uM incubated for 10 mins prior to the injection of NADPH and measured upto 20 mins by NADPH oxidase based spectrophotometric analysis relative to control; conditions: time 30.0 min
T1 sequence (whole entry): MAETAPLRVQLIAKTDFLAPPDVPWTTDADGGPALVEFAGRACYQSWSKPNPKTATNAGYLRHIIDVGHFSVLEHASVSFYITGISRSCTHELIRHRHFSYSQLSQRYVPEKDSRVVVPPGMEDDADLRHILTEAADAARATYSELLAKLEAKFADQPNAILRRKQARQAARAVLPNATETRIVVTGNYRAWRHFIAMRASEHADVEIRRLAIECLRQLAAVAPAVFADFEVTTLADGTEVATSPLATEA
Procedure, shortened: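 Mtb ThyX from E. coli BL21(DE3)/pLysS carrying pET24d, purified and stored at −20 °C, with a FAD:ThyX ratio of 1:3. Compound was preincubated 10 min at 25 °C. Injected NADPH started the reaction, and A340 fall was read up to 20 min. Duplicates; % inhibition = (1−Vi/Vo)×100 from initial rates.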

[2] = target: T1, Flavin-dependent thymidylate synthase (Mycobacterium tuberculosis); test: Inhibition of Mycobacterium tuberculosis H37Rv ThyX expressed in Escherichia coli BL21(DE3) using 10 uM dUMP as substrate in presence of FAD cofactor at 200 uM incubated for 10 mins prior to the injection of NADPH and measured upto 20 mins by NADPH oxidase based spectrophotometric analysis; conditions: time 30.0 min
[3] = target: T1, Flavin-dependent thymidylate synthase (Mycobacterium tuberculosis); test: Inhibition of Mycobacterium tuberculosis H37Rv ThyX expressed in Escherichia coli BL21(DE3) using 100 uM dUMP as substrate in absence of FAD cofactor at 200 uM incubated for 10 mins prior to the injection of NADPH and measured upto 20 mins by NADPH oxidase based spectrophotometric analysis; conditions: time 30.0 min
[4] = Inhibition of flavin-dependent thymidylate synthetase (unknown origin); design: species or system Bacteria

SMILES | inhibition [1] [%] | inhibition [2] | inhibition [3] | Ki [4] [nM]
CCCCCCCC(=O)NCC#Cc1ccc2c(c1)c(=O)[nH]c(=O)n2CC=CCP(=O)(O)O | 0 | inactive | inactive | –
O=C(Cc1ccccc1)NCC#Cc1ccc2c(c1)c(=O)[nH]c(=O)n2CC=CCP(=O)(O)O | 0 | inactive | inactive | –
CCCCCCCC(=O)NCC#Cc1ccc2c(=O)[nH]c(=O)n(CC=CCP(=O)(O)O)c2c1 | 14.9 | inactive | inactive | –
CCCCCCCC(=O)NCC#Cc1cn(CC=CCP(=O)(O)O)c(=O)[nH]c1=O | 0 | inactive | inactive | –
O=c1[nH]c(=O)n(CC=CCP(=O)(O)O)c2ccccc12 | 15.8 | inactive | inactive | –
CCCCCCNC(=O)NCC#Cc1ccc2c(=O)[nH]c(=O)n(CC=CCP(=O)(O)O)c2c1 | 31.8 | inactive | inactive | –
CCCCCCNC(=O)NCC#Cc1cn(CC=CCP(=O)(O)O)c(=O)[nH]c1=O | 0 | inactive | inactive | –
O=c1[nH]c(=O)n(CC=CCP(=O)(O)O)cc1Cc1ccccc1 | 23.7 | inactive | inactive | –
COc1ccc2c(=O)[nH]c(=O)n(CC=CCP(=O)(O)O)c2c1 | 26.4 | inactive | inactive | –
O=C(Cc1ccccc1)NCC#Cc1ccc2c(=O)[nH]c(=O)n(CC=CCP(=O)(O)O)c2c1 | 14.7 | inactive | inactive | –
CCCCCCNC(=O)NCC#Cc1ccc2c(c1)c(=O)[nH]c(=O)n2CC=CCP(=O)(O)O | 14.9 | inactive | inactive | –
O=C1c2ccccc2C(=O)C(c2ccco2)C1O (configuration not stated) | – | – | – | 28
Cc1ccc2c(c1)c(=O)[nH]c(=O)n2CC=CCP(=O)(O)O | 26.2 | inactive | inactive | –
